Test results as given in ChEMBL document CHEMBL2163188, “Discovery of piragliatin--first glucokinase activator studied in type 2 diabetic patients” (J Med Chem, 2012).

Columns and labels:
[1] = biological target: T1, Hexokinase-4 (Homo sapiens) (UniProt P35557); experiment: Activation of human recombinant glucokinase assessed as concentration required for 1.5 fold increase in enzymatic activity
T1 sequence (whole entry): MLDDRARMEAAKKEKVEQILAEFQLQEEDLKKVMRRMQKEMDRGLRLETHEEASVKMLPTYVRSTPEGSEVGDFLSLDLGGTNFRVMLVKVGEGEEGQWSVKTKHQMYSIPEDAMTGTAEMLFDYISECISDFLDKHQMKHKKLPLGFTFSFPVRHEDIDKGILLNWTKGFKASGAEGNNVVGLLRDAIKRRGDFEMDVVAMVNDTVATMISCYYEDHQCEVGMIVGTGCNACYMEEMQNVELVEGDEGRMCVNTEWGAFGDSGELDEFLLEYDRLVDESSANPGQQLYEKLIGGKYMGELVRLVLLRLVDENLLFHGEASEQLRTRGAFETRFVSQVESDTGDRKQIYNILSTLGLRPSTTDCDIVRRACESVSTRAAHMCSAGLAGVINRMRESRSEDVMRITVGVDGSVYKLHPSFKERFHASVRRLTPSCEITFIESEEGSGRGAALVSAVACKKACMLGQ
Outline: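 Human recombinant GK; activator at fixed concentrations from ∼0.010 to 30 μM, each in duplicate, with glucose held at 5 mM. SC1.5 is the activator concentration giving a 1.5-fold rise in enzymatic activity over untreated GK. Assay CV was about 15%.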

Liver microsomes = experiment: Drug degradation in human liver microsomes assessed as formation of metabolite 2 level at 20 uM after 30 mins by LCMS/MS analysis; assay type: ADME, Microsome; conditions: 0.5 h
Outline: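 Pooled human liver microsomes at 1 or 2 mg/mL protein in 0.1 M potassium phosphate pH 7.4 with 3 mM MgCl2, 1 mM EDTA and 1 mM NADPH. Substrate was 20 μM C-14 labelled compound, with 1% methanol final. Incubation ran 30 min after a 5 min preincubation and was stopped with ice-cold methanol or 50% aqueous TFA.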

| SMILES | Activity [1] [µM] | Drug metabolism (Liver microsomes) [ng/mL] |
| --- | --- | --- |
| CS(=O)(=O)c1ccc(C(CC2CCCC2)C(=O)Nc2ncccn2)cc1Cl (racemic) | 0.15 | – |
| CS(=O)(=O)c1ccc(C(CC2CCCC2)C(=O)Nc2nccs2)cc1Cl (racemic) | 0.119 | – |
| CS(=O)(=O)c1ccc([C@@H](CC2CCCC2O)C(=O)Nc2cnccn2)cc1Cl (mixture of isomers) | 2.73 | – |
| CS(=O)(=O)c1ccc(C(CC2CCCC2)C(=O)Nc2nccs2)cc1N (racemic) | 0.579 | – |
| CNC(=O)c1cnc(NC(=O)C(CC2CCCC2)c2ccc(S(C)(=O)=O)cc2)s1 (racemic) | 1.4 | < 10 |
| CS(=O)(=O)c1ccc(C(CC2CCCC2)C(=O)Nc2ccc3ccccc3n2)cc1Cl (racemic) | 0.12 | – |
| CS(=O)(=O)c1ccc(C(CC2CCCC2)C(=O)Nc2cnccn2)cc1 (racemic) | 1.78 | – |
